Marks after values point to notes of the source that are not given here.
Test: Phase I safety and tolerability, weekly
Assay type: in vivo, human
Summary of the method: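 Oral weekly dose escalation followed a 3+3 design (planned 90, 135, 200, 300mg, intermediate doses allowed), then a modified toxicity-probability-interval confirmation stage. A DLT was any drug-related CTCAE v3.0 ≥G4 hematological, ≥G3 febrile neutropenia or ≥G3 non-hematological toxicity. Safety visits, glucose, C-peptide and HbA1c monitoring followed a fixed schedule; AEs were graded by CTCAE v3.0.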

SMILES: NC1(c2ccc(-c3nc4ccn5c(=O)[nH]nc5c4cc3-c3ccccc3)cc2)CCC1 [MK-2206]
- Anorexia, number of AEs (90mg QW, G1, all cycles): 0 (0)
- Dermatitis acneiform, number of AEs (90mg QW, G1, all cycles): 0 (0)
- Diarrhea, number of AEs (90mg QW, G1, all cycles): 1 (1)
- Dry skin, number of AEs (90mg QW, G1, all cycles): 0 (0)
- Fatigue, number of AEs (90mg QW, G1, all cycles): 1 (1)
- Nausea, number of AEs (90mg QW, G1, all cycles): 0 (0)
- Pruritus, number of AEs (90mg QW, G1, all cycles): 0 (0)
- Rash (all rash terms collated), number of AEs (90mg QW, G1, all cycles): 0 (0)
- Stomatitis, number of AEs (90mg QW, G1, all cycles): 0 (0)
- Vomiting, number of AEs (90mg QW, G1, all cycles): 1 (1)
- Anorexia, number of AEs (90mg QW, G1, cycle 1): 0 (0)
- Dermatitis acneiform, number of AEs (90mg QW, G1, cycle 1): 0 (0)
- Diarrhea, number of AEs (90mg QW, G1, cycle 1): 1 (1)
- Dry skin, number of AEs (90mg QW, G1, cycle 1): 0 (0)
- Fatigue, number of AEs (90mg QW, G1, cycle 1): 1 (1)
- Nausea, number of AEs (90mg QW, G1, cycle 1): 0 (0)
- Pruritus, number of AEs (90mg QW, G1, cycle 1): 0 (0)
- Rash (all rash terms collated), number of AEs (90mg QW, G1, cycle 1): 0 (0)
- Stomatitis, number of AEs (90mg QW, G1, cycle 1): 0 (0)
- Vomiting, number of AEs (90mg QW, G1, cycle 1): 1 (1)
- Anorexia, number of AEs (135mg QW, G1, all cycles): 0 (0)
- Dermatitis acneiform, number of AEs (135mg QW, G1, all cycles): 1 (1)
- Diarrhea, number of AEs (135mg QW, G1, all cycles): 0 (0)
- Dry skin, number of AEs (135mg QW, G1, all cycles): 0 (0)
- Dysgeusia, number of AEs (135mg QW, G1, all cycles): 0 (0)
- Fatigue, number of AEs (135mg QW, G1, all cycles): 0 (0)
- Nausea, number of AEs (135mg QW, G1, all cycles): 0 (0)
- Pruritus, number of AEs (135mg QW, G1, all cycles): 1 (1)
- Rash (all rash terms collated), number of AEs (135mg QW, G1, all cycles): 1 (1)
- Stomatitis, number of AEs (135mg QW, G1, all cycles): 0 (0)
- Vomiting, number of AEs (135mg QW, G1, all cycles): 0 (0)
- Anorexia, number of AEs (135mg QW, G1, cycle 1): 0 (0)
- Dermatitis acneiform, number of AEs (135mg QW, G1, cycle 1): 1 (1)
- Diarrhea, number of AEs (135mg QW, G1, cycle 1): 0 (0)
- Dry skin, number of AEs (135mg QW, G1, cycle 1): 0 (0)
- Dysgeusia, number of AEs (135mg QW, G1, cycle 1): 0 (0)
- Fatigue, number of AEs (135mg QW, G1, cycle 1): 0 (0)
- Nausea, number of AEs (135mg QW, G1, cycle 1): 0 (0)
- Pruritus, number of AEs (135mg QW, G1, cycle 1): 1 (1)
- Rash (all rash terms collated), number of AEs (135mg QW, G1, cycle 1): 1 (1)
- Stomatitis, number of AEs (135mg QW, G1, cycle 1): 0 (0)
- Vomiting, number of AEs (135mg QW, G1, cycle 1): 0 (0)
- Dermatitis acneiform, number of AEs (150mg QW, G1, all cycles): 0 (0)
- Diarrhea, number of AEs (150mg QW, G1, all cycles): 0 (0)
- Dry skin, number of AEs (150mg QW, G1, all cycles): 0 (0)
- Dysgeusia, number of AEs (150mg QW, G1, all cycles): 0 (0)
- Fatigue, number of AEs (150mg QW, G1, all cycles): 0 (0)
- Nausea, number of AEs (150mg QW, G1, all cycles): 0 (0)
- Pruritus, number of AEs (150mg QW, G1, all cycles): 0 (0)
- Rash (all rash terms collated), number of AEs (150mg QW, G1, all cycles): 0 (0)
- Stomatitis, number of AEs (150mg QW, G1, all cycles): 0 (0)
- Vomiting, number of AEs (150mg QW, G1, all cycles): 2 (2)
- Dermatitis acneiform, number of AEs (150mg QW, G1, cycle 1): 0 (0)
- Diarrhea, number of AEs (150mg QW, G1, cycle 1): 0 (0)
- Dry skin, number of AEs (150mg QW, G1, cycle 1): 0 (0)
- Dysgeusia, number of AEs (150mg QW, G1, cycle 1): 0 (0)
- Fatigue, number of AEs (150mg QW, G1, cycle 1): 0 (0)
- Nausea, number of AEs (150mg QW, G1, cycle 1): 0 (0)
- Pruritus, number of AEs (150mg QW, G1, cycle 1): 0 (0)
- Rash (all rash terms collated), number of AEs (150mg QW, G1, cycle 1): 0 (0)
- Stomatitis, number of AEs (150mg QW, G1, cycle 1): 0 (0)
- Vomiting, number of AEs (150mg QW, G1, cycle 1): 2 (2)
- Anorexia, number of AEs (150mg QW, G2, all cycles): 0 (0)
- Dermatitis acneiform, number of AEs (150mg QW, G2, all cycles): 0 (0)
- Diarrhea, number of AEs (150mg QW, G2, all cycles): 0 (0)
- Dry skin, number of AEs (150mg QW, G2, all cycles): 0 (0)
- Dysgeusia, number of AEs (150mg QW, G2, all cycles): 0 (0)
- Fatigue, number of AEs (150mg QW, G2, all cycles): 0 (0)
- Nausea, number of AEs (150mg QW, G2, all cycles): 1 (1)
- Pruritus, number of AEs (150mg QW, G2, all cycles): 0 (0)
- Rash (all rash terms collated), number of AEs (150mg QW, G2, all cycles): 0 (0)
- Stomatitis, number of AEs (150mg QW, G2, all cycles): 0 (0)
- Vomiting, number of AEs (150mg QW, G2, all cycles): 0 (0)
- Anorexia, number of AEs (150mg QW, G2, cycle 1): 0 (0)
- Dermatitis acneiform, number of AEs (150mg QW, G2, cycle 1): 0 (0)
- Diarrhea, number of AEs (150mg QW, G2, cycle 1): 0 (0)
- Dry skin, number of AEs (150mg QW, G2, cycle 1): 0 (0)
- Dysgeusia, number of AEs (150mg QW, G2, cycle 1): 0 (0)
- Fatigue, number of AEs (150mg QW, G2, cycle 1): 0 (0)
- Nausea, number of AEs (150mg QW, G2, cycle 1): 1 (1)
- Pruritus, number of AEs (150mg QW, G2, cycle 1): 0 (0)
- Rash (all rash terms collated), number of AEs (150mg QW, G2, cycle 1): 0 (0)
- Stomatitis, number of AEs (150mg QW, G2, cycle 1): 0 (0)
- Vomiting, number of AEs (150mg QW, G2, cycle 1): 0 (0)
- Anorexia, number of AEs (150mg QW, G3, all cycles): 0 (0)
- Dermatitis acneiform, number of AEs (150mg QW, G3, all cycles): 0 (0)
- Diarrhea, number of AEs (150mg QW, G3, all cycles): 0 (0)
- Dry skin, number of AEs (150mg QW, G3, all cycles): 0 (0)
- Dysgeusia, number of AEs (150mg QW, G3, all cycles): 0 (0)
- Fatigue, number of AEs (150mg QW, G3, all cycles): 0 (0)
- Nausea, number of AEs (150mg QW, G3, all cycles): 0 (0)
- Pruritus, number of AEs (150mg QW, G3, all cycles): 0 (0)
- Rash (all rash terms collated), number of AEs (150mg QW, G3, all cycles): 3
- Stomatitis, number of AEs (150mg QW, G3, all cycles): 0 (0)
- Vomiting, number of AEs (150mg QW, G3, all cycles): 0 (0)
- Anorexia, number of AEs (150mg QW, G3, cycle 1): 0 (0)
- Dermatitis acneiform, number of AEs (150mg QW, G3, cycle 1): 0 (0)
- Diarrhea, number of AEs (150mg QW, G3, cycle 1): 0 (0)
- Dry skin, number of AEs (150mg QW, G3, cycle 1): 0 (0)
- Dysgeusia, number of AEs (150mg QW, G3, cycle 1): 0 (0)
- Fatigue, number of AEs (150mg QW, G3, cycle 1): 0 (0)
- Nausea, number of AEs (150mg QW, G3, cycle 1): 0 (0)
- Pruritus, number of AEs (150mg QW, G3, cycle 1): 0 (0)
- Stomatitis, number of AEs (150mg QW, G3, cycle 1): 0 (0)
- Vomiting, number of AEs (150mg QW, G3, cycle 1): 0 (0)
- Rash (all rash terms collated), number of AEs (150mg QW, G3, cycle 1, dose-limiting toxicity): 1
- Anorexia, number of AEs (200mg QW, G1, all cycles): 1 (1)
- Dermatitis acneiform, number of AEs (200mg QW, G1, all cycles): 0 (0)
- Diarrhea, number of AEs (200mg QW, G1, all cycles): 2 (2)
- Dry skin, number of AEs (200mg QW, G1, all cycles): 1 (1)
- Dysgeusia, number of AEs (200mg QW, G1, all cycles): 0 (0)
- Nausea, number of AEs (200mg QW, G1, all cycles): 4 (4)
- Stomatitis, number of AEs (200mg QW, G1, all cycles): 2 (2)
- Vomiting, number of AEs (200mg QW, G1, all cycles): 2 (2)
- Anorexia, number of AEs (200mg QW, G1, cycle 1): 1 (1)
- Dermatitis acneiform, number of AEs (200mg QW, G1, cycle 1): 0 (0)
- Diarrhea, number of AEs (200mg QW, G1, cycle 1): 2 (2)
- Dry skin, number of AEs (200mg QW, G1, cycle 1): 1 (1)
- Dysgeusia, number of AEs (200mg QW, G1, cycle 1): 0 (0)
- Nausea, number of AEs (200mg QW, G1, cycle 1): 4 (4)
- Stomatitis, number of AEs (200mg QW, G1, cycle 1): 2 (2)
- Vomiting, number of AEs (200mg QW, G1, cycle 1): 2 (2)
- Anorexia, number of AEs (200mg QW, G2, all cycles): 0 (0)
- Dermatitis acneiform, number of AEs (200mg QW, G2, all cycles): 0 (0)
- Diarrhea, number of AEs (200mg QW, G2, all cycles): 0 (0)
- Dry skin, number of AEs (200mg QW, G2, all cycles): 0 (0)
- Dysgeusia, number of AEs (200mg QW, G2, all cycles): 0 (0)
- Fatigue, number of AEs (200mg QW, G2, all cycles): 1 (1)
- Nausea, number of AEs (200mg QW, G2, all cycles): 1 (1)
- Rash (all rash terms collated), number of AEs (200mg QW, G2, all cycles): 4 (4)
- Stomatitis, number of AEs (200mg QW, G2, all cycles): 0 (0)
- Vomiting, number of AEs (200mg QW, G2, all cycles): 0 (0)
- Anorexia, number of AEs (200mg QW, G2, cycle 1): 0 (0)
- Dermatitis acneiform, number of AEs (200mg QW, G2, cycle 1): 0 (0)
- Diarrhea, number of AEs (200mg QW, G2, cycle 1): 0 (0)
- Dry skin, number of AEs (200mg QW, G2, cycle 1): 0 (0)
- Dysgeusia, number of AEs (200mg QW, G2, cycle 1): 0 (0)
- Fatigue, number of AEs (200mg QW, G2, cycle 1): 1 (1)
- Nausea, number of AEs (200mg QW, G2, cycle 1): 1 (1)
- Rash (all rash terms collated), number of AEs (200mg QW, G2, cycle 1): 4 (4)
- Stomatitis, number of AEs (200mg QW, G2, cycle 1): 0 (0)
- Vomiting, number of AEs (200mg QW, G2, cycle 1): 0 (0)
- Anorexia, number of AEs (200mg QW, G3, all cycles): 0 (0)
- Dermatitis acneiform, number of AEs (200mg QW, G3, all cycles): 1^c (1)
- Diarrhea, number of AEs (200mg QW, G3, all cycles): 0 (0)
- Dry skin, number of AEs (200mg QW, G3, all cycles): 0 (0)
- Dysgeusia, number of AEs (200mg QW, G3, all cycles): 0 (0)
- Fatigue, number of AEs (200mg QW, G3, all cycles): 0 (0)
- Nausea, number of AEs (200mg QW, G3, all cycles): 0 (0)
- Pruritus, number of AEs (200mg QW, G3, all cycles): 0 (0)
- Rash (all rash terms collated), number of AEs (200mg QW, G3, all cycles): 3^c (3)
- Stomatitis, number of AEs (200mg QW, G3, all cycles): 0 (0)
- Vomiting, number of AEs (200mg QW, G3, all cycles): 0 (0)
- Anorexia, number of AEs (200mg QW, G3, cycle 1): 0 (0)

Source: article PMC4233149 (Clinical cancer research : an official journal of the …, 2014)
